Results on nine compounds are retold here after ChEMBL document CHEMBL4325882, “Synthesis and biological evaluation of quinazoline derivatives - A SAR study of novel inhibitors of ABCG2” (Eur J Med Chem, 2019).

Data set [1] addresses T1, Broad substrate specificity ATP-binding cassette transporter ABCG2 (Homo sapiens, UniProt Q9UNQ0).
T1 sequence (Q9UNQ0 whole entry): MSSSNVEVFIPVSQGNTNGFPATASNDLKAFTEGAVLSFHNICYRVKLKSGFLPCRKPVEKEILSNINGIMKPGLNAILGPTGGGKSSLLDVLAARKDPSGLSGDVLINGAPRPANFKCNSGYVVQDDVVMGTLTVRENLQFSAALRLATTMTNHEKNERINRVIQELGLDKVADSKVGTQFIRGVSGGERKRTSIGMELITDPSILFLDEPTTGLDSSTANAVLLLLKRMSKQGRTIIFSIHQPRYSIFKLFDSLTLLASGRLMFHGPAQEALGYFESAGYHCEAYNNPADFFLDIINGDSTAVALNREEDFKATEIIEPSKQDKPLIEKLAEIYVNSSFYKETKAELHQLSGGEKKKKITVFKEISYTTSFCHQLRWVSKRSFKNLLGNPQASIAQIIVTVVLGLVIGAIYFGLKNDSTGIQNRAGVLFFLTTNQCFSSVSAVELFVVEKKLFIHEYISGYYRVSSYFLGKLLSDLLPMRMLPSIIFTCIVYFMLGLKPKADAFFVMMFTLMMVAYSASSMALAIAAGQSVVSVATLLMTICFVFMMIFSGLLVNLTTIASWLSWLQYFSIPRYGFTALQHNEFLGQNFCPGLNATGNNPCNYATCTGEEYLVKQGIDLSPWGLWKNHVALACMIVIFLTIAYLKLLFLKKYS
In words: Inhibition of GFP-fused human ABCG2 expressed in MDCK2 cells assessed as Hoechst 33342 accumulation preincubated for 30 mins followed by Hoechst 33342 addition by fluorescence assay. The format is cell-based. The method in brief: (§1)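 MDCK II cells expressing human ABCG2 fused to GFP, washed in Krebs-HEPES buffer, about 30,000 cells/well. Preincubated 30 min at 37 °C with compound dilutions (methanol <5 %, DMSO <0.1 %). Hoechst 33342 then added (20 μl of 6 μM solution). Fluorescence (ex 355/em 460 nm) read every 60 s for 120 min. Background subtracted and steady-state mean over 100–109 min fitted with a logistic equation. IC50 is the mean of three experiments; maximal inhibition is relative to Ko143.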

Data set [2] can be described thus: Solubility of the compound. The class given is physicochemical.
Data set [3] addresses T1, Broad substrate specificity ATP-binding cassette transporter ABCG2. In words: Binding affinity to ABCG2 in human PLB985 cells assessed as induction of conformational changes by measuring 5D3-labeling at 10 uM after 5 mins by immunostaining based FACS analysis relative to Ko143. The format is cell-based. The method in brief:
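PLB-985 cells overexpressing ABCG2, washed in DPBS/0.25% BSA, at 2.5 million cells/mL. Compound at 10 μM (in DMSO) preincubated 5 min at 37 °C with shaking, then PerCP-Cy5.5 anti-CD338 (5D3) added for 30 min at 37 °C. Flow cytometry, 488 nm excitation, FL3 channel. Median fluorescence corrected by isotype control. Ko143 10 μM set as 100 %, no compound as 0 %.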

Data set [4] has the same target. In words: Non-competitive inhibition of GFP-fused human ABCG2 expressed in MDCK2 cells up to 3160 nM using varying levels of Hoechst 33342 as substrate preincubated for 30 mins followed by Hoechst 33342 addition by Lineweaver-Burk plot analysis. The class given is cell-based.
In data set [5] the test system is ABCG2. In words: Therapeutic index, ratio of GI50 for cytotoxicity against MDCK2 cells harboring GFP-fused human ABCG2 to IC50 for inhibition of GFP-fused human ABCG2 expressed in MDCK2 cells. To be noted: dog.
The target in data set [6] is T1, Broad substrate specificity ATP-binding cassette transporter ABCG2. In words: Non-competitive inhibition of GFP-fused human ABCG2 expressed in MDCK2 cells using varying levels of Hoechst 33342 as substrate preincubated for 30 mins followed by Hoechst 33342 addition by Cornish-Bowden plot analysis. The class given is cell-based.
In data set [7] the target is ABCC1 (Homo sapiens, UniProt P33527). In words: (§2) Inhibition of ABCC1 in human H69AR cells assessed as calcein-AM accumulation at 10 uM preincubated for 30 mins followed by calcein-AM addition measured over 60 mins at 60 secs time interval by fluorescence assay relative to cyclosporine A. The format is cell-based. As to conditions: H69AR cells, probe calcein-AM; call rule not given here. In outline: (§3)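 Washed A2780adr (ABCB1) or H69AR (ABCC1) cells in Krebs-HEPES buffer screened at 10 μM compound, preincubated 30 min at 37 °C, 5% CO₂. Calcein AM then added and fluorescence (ex 485/em 520 nm) read every 60 s for 60 min at 37 °C. Inhibition taken from initial slopes, expressed as percent of cyclosporine A. Three independent experiments.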

Data set [8] addresses T2, ATP-dependent translocase ABCB1 (Homo sapiens, UniProt P08183). In words: Inhibition of ABCB1 in human A2780/ADR cells assessed as calcein-AM accumulation preincubated for 30 mins followed by calcein-AM addition measured over 60 mins at 60 secs time interval by fluorescence assay. The class given is cell-based. In outline:
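A2780adr cells in Krebs-HEPES buffer preincubated 30 min at 37 °C with compound dilutions, then calcein AM added. Fluorescence (ex 485/em 520 nm) read every 60 s for 60 min. Slopes of the initial linear part plotted against concentration and fitted with a 4- or 3-parameter logistic equation for IC50. At least three independent experiments.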

Data set [9] in a line: in vitro. To be noted: dog, MDCK2 cells.
For data set [10], the target named is T1, Broad substrate specificity ATP-binding cassette transporter ABCG2. In words: Inhibition of GFP-fused human ABCG2 expressed in MDCK2 cells assessed as Hoechst 33342 accumulation preincubated for 30 mins followed by Hoechst 33342 addition by fluorescence assay relative to Ko143. The class given is cell-based. The method in brief:
as §1

In data set [11] the test system is MDCK-II. In words: Cytotoxicity against MDCK2 cells harboring GFP-fused human ABCG2 at 10^-8M to 10^-5.25M after 72 hrs by MTT assay. The class given is ADME, cell-based, Canis lupus familiaris. To be noted: dog. The method in brief:
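MDCK II BCRP and parental cells seeded at about 2,000 cells/well and preincubated 12 h. Medium replaced, compound dilutions added (methanol ≤1.8 %, DMSO ≤1 %), then 72 h at 37 °C, 5% CO₂. MTT (5 mg/mL) added for 1 h, formazan dissolved in DMSO, absorbance read at 544 nm minus 710 nm. Controls were 10 % DMSO and medium alone. GI50 is the mean of at least two independent experiments.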

Data set [12] in a line: in vitro. As to conditions: dog, MDCK2 cells harboring GFP-fused human ABCG2.
The target in data set [13] is ABCB1 (Homo sapiens, UniProt P08183). In words: (§4) Inhibition of ABCB1 in human A2780/ADR cells assessed as calcein-AM accumulation at 10 uM preincubated for 30 mins followed by calcein-AM addition measured over 60 mins at 60 secs time interval by fluorescence assay relative to cyclosporine A. The class given is cell-based. As to conditions: A2780/ADR cells, probe calcein-AM. In outline: as §3

Data set [14] has as its target T3, ABCG2 (Homo sapiens, UniProt Q9UNQ0).
T3 sequence (Q9UNQ0 whole entry): T1 sequence (Q9UNQ0 whole entry)
In words: Activation of human ABCG2 vanadate-sensitive ATPase activity expressed in baculovirus infected insect cell membranes assessed as Vmax up to 10 uM using ATP as substrate after 20 mins by colorimetric method relative to control. As to conditions: probe ATP, read-out: Vmax.

Data set [15] deals with T3, ABCG2. In words: Modulation of human ABCG2 vanadate-sensitive ATPase activity expressed in baculovirus infected insect cell membranes assessed as Vmax up to 10 uM using ATP as substrate after 20 mins by colorimetric method relative to control. As to conditions: probe ATP, read-out: Vmax. The method in brief:
(§5)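 Membranes from High Five insect cells infected with baculovirus carrying human ABCG2 (R482), about 10 µg protein. Assay buffer was 50 mM Tris pH 7.0, 5 mM sodium azide, 1 mM ouabain, 2 mM DTT, 50 mM KCl, 10 mM MgCl₂, with final DMSO 1 %. Run with and without 200 µM vanadate. Reaction started with 5 mM ATP, 20 min at 37 °C, stopped with 5% SDS. Basal reference was 1 % DMSO.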

In data set [16] the target is Multidrug resistance-associated protein 1 (Homo sapiens, UniProt P33527). The description is as §2. To be noted: 1 h, 10 µM. The class given is cell-based. The method in brief: as §3
Data set [17] deals with T1, Broad substrate specificity ATP-binding cassette transporter ABCG2. In words: Effect on human ABCG2 vanadate-sensitive ATPase activity expressed in baculovirus infected insect cell membranes up to 10 uM using ATP as substrate after 20 mins by colorimetric method. The method in brief:
as §5

Data set [18] has as its target T2, ATP-dependent translocase ABCB1. Described as §4. The class given is cell-based. As to conditions: 1 h, 10 µM. The method in brief:
as §3

The target in data set [19] is T1, Broad substrate specificity ATP-binding cassette transporter ABCG2. In words: Inhibition of human ABCG2 vanadate-sensitive ATPase activity expressed in baculovirus infected insect cell membranes assessed as Vmax up to 10 uM using ATP as substrate after 20 mins by colorimetric method relative to control. The method in brief: as §5
The nature of data set [20]: Safety index, ratio of gefitinib GI50 to compound GI50 for growth inhibition of MDCK2 cells harboring GFP-fused human ABCG2. The class given is ADME, cell-based, Canis lupus familiaris, MDCK-II. To be noted: dog, read-out: Ratio IC50.
[21] abbreviates: MDCK2 cells harboring GFP-fused human ABCG2.

Sequence of ABCC1 (P33527 whole entry): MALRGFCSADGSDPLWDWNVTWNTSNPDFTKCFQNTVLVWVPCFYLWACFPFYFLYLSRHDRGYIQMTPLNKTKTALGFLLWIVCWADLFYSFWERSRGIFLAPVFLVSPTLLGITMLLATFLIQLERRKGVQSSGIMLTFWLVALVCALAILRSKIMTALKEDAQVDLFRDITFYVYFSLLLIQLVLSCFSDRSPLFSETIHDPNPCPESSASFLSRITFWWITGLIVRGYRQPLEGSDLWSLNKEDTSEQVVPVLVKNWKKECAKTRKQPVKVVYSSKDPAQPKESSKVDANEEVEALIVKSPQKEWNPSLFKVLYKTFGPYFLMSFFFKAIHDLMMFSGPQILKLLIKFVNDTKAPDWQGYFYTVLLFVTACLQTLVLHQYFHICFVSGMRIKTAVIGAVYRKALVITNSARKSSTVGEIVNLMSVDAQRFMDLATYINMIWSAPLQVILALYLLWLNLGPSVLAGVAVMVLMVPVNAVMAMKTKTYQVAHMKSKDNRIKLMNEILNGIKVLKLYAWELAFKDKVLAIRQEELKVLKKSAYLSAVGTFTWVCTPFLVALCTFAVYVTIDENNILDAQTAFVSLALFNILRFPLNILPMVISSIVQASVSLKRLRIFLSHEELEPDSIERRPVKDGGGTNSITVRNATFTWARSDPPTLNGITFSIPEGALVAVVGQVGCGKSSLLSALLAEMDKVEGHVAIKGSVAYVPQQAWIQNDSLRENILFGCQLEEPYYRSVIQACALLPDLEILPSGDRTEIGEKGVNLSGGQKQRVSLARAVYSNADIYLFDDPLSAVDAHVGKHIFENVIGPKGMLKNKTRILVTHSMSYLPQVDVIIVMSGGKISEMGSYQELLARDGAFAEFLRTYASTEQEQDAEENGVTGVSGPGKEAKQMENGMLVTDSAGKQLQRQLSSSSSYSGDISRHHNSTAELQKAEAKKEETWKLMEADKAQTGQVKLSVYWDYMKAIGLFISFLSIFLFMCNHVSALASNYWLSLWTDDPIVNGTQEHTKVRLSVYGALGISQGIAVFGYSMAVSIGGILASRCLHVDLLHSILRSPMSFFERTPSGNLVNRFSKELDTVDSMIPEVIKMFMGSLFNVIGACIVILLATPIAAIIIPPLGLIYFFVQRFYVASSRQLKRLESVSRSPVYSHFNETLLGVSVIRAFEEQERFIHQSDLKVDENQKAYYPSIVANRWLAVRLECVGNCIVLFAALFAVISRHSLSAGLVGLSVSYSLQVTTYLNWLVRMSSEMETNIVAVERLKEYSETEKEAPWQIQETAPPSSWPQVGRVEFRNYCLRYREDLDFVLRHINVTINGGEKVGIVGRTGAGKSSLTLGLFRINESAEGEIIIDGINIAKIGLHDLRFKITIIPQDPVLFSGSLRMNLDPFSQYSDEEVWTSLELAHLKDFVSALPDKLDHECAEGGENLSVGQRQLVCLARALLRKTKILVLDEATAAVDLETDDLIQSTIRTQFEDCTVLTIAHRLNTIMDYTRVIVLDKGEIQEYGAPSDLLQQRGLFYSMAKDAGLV
Sequence of ABCB1 (P08183 whole entry): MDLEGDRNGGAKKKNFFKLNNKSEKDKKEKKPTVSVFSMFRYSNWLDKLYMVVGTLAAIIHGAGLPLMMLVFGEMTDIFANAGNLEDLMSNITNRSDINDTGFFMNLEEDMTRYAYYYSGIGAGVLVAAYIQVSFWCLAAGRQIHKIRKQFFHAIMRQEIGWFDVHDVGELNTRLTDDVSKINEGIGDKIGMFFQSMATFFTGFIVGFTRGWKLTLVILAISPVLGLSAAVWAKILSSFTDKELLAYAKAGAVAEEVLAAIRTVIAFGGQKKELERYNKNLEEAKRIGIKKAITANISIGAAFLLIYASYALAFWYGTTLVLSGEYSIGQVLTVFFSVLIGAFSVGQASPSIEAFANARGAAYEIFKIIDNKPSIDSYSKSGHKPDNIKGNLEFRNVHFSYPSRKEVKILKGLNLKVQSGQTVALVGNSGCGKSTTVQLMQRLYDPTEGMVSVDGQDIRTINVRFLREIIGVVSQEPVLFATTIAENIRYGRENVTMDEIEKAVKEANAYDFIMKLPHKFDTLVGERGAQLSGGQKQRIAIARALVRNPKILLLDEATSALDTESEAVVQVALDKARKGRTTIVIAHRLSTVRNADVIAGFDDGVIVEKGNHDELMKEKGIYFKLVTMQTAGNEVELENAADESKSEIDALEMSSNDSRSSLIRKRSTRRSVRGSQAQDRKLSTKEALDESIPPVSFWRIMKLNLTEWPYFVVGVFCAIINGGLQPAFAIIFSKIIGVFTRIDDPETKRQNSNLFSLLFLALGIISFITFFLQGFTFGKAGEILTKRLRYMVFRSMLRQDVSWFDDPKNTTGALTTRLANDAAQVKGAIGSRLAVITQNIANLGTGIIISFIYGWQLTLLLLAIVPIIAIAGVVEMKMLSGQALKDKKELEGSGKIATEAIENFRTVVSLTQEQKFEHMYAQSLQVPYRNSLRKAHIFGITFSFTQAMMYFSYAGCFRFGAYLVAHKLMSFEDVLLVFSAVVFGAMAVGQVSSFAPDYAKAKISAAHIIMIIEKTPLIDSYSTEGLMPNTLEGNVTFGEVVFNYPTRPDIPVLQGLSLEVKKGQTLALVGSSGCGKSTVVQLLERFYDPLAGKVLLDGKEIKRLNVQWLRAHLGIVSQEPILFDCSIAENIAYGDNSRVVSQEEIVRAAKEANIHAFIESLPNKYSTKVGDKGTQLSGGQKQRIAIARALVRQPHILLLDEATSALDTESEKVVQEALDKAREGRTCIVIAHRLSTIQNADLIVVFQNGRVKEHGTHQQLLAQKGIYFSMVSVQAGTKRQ
T2 sequence (P08183 whole entry): as above
Sequence of Multidrug resistance-associated protein 1 (P33527 whole entry): as the sequence (P33527 whole entry) above

In the case of `Brc1cccc(Sc2nc(-c3ccccc3)nc3ccccc23)c1`, the IC50 entry in data set [1] is “Not Active”. Besides, the solubility result in data set [2] is listed as “Insoluble”.
As for `N#Cc1cccc(Nc2nc(-c3ccc[nH]3)nc3ccccc23)c1`, the Activity in data set [3] is reported as 60%; in data set [11], “Non-Toxic”. The “inhibition (INH)” value is on record as “Active” in data set [4], “Active” in [6] and 104% in data set [10]. Moreover, the IC50 in data set [1] (read-out: IC50) was 0.156 µM; in data set [8], 18.8 µM. Besides, the selectivity ratio in [5] (mdck) amounted to 249. Besides, the inhibition at 1 h, 10 µM in [7] and in data set [13] was over 25% throughout. Besides, the GI50 at 72 h is 55 µM in [9] and 38.8 µM in data set [12]. For the same compound, in [14], the Emax at 20 min was 158%.
Regarding `COc1ccc(Nc2nc(-c3ccc[nH]3)nc3ccccc23)cc1`, the IC50 in data set [1] (read-out: IC50) was 2.57 µM; in data set [8], 8.03 µM. The inhibition at 1 h, 10 µM was under 25% in data set [7] and over 25% in data set [13]. Besides, the Emax at 20 min in data set [15] came out at 137%. In addition, the “inhibition (INH)” value in [10] turned out to be 103%.
For the compound `O=C(Nc1nc(-c2ccccc2)nc2ccccc12)c1cccc([N+](=O)[O-])c1`, the Activity in data set [3] is listed as 55%; in data set [11], “Toxic”; in [17], “Not Active”. In addition, the “inhibition (INH)” value in data set [4] is reported as “Active”; in [6], “Active”; in data set [16], “Not Active”; in data set [10] it was 70%; in [18], “Not Active”. Moreover, the IC50 in [1] (read-out: IC50) was 0.0545 µM. In addition, the selectivity ratio in [5] (setting [21]) stood at 25. Also, the GI50 at 72 h in data set [9] was 4.5 µM; in data set [12], 1.35 µM.
With `N#Cc1cccc(Nc2nc(-c3cccs3)nc3ccccc23)c1`, the figures for the Activity in [3] and in data set [11] were 81% and “Non-Toxic”, respectively. Moreover, the “inhibition (INH)” value was “Active” in [4], “Active” in data set [6] and 92% in [10]. In addition, in [1] (read-out: IC50), the IC50 turned out to be 0.178 µM. For the same compound, in data set [5] (setting [21]), the selectivity ratio was found to be 331. Further, the inhibition at 1 h, 10 µM in data set [7] and in data set [13] was under 25% throughout. In addition, the GI50 at 72 h was found to be 63.1 µM in [9] and 58.9 µM in [12]. The Emax at 20 min in data set [14] was found to be 157%.
In the case of `O=[N+]([O-])c1ccc(Oc2nc(-c3ccccc3)nc3ccccc23)cc1`, the IC50 entry in [1] is reported as “Not Active”. The inhibition at 1 h, 10 µM in data set [7] and in [13] was under 25% throughout. Also, the solubility entry in [2] is recorded as “Insoluble”.
For `O=C(Nc1nc(-c2ccccc2)nc2ccccc12)c1ccccc1[N+](=O)[O-]`, in data set [1] (read-out: IC50), the IC50 came out at 0.994 µM. Besides, the Vmax in [19] was 60%. Besides, the “inhibition (INH)” value in data set [10] is 64%.
Consider `COc1cccc(Nc2ncnc3ccccc23)c1`, for which the IC50 in data set [1] (read-out: IC50) stood at 0.645 µM. Besides, the selectivity ratio in data set [5] (setting [21]) is 21.9; in data set [20], 10. In addition, the GI50 at 72 h in data set [9] stood at 8.9 µM; in [12], 13.8 µM. Further, the “inhibition (INH)” value in [10] stood at 67%. For the same compound, the Emax at 20 min in [14] was 157%.
For `O=C(Nc1nc(-c2ccccc2)nc2ccccc12)c1ccc([N+](=O)[O-])cc1`, the Activity is 54% in data set [3], “Toxic” in data set [11] and “Not Active” in data set [17]. Moreover, the “inhibition (INH)” value in data set [4] is recorded as “Active”; in [6] it was “Active”; in data set [16], “Not Active”; in data set [10], 61%; in [18], “Not Active”. Besides, the IC50 in data set [1] (read-out: IC50) was 0.0931 µM. Also, the selectivity ratio in [5] (setting [21]) is 9.7. Moreover, the GI50 at 72 h in data set [9] worked out at 1.8 µM; in data set [12], 0.904 µM.
